Data from ChEMBL document CHEMBL4138092, “Antibacterial activity and mechanism of action of the benzazole acrylonitrile-based compounds: In vitro, spectroscopic, and docking studies” (2017).
Converted amounts (≈) assume the structure as drawn. The source made the active and inactive calls. The rule behind the calls is not given here.

Columns and labels:
[1] = system: Escherichia coli; experiment: Antibacterial activity against Escherichia coli ATCC 25922 after 24 to 48 hrs by agar well diffusion method; format: functional
Method in brief: (§1)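 Mueller Hinton agar plates spread with bacteria (10⁶ cells/ml). Wells were filled with 50 µl of compound and incubated at 37 °C for 24–48 h. The inhibition zone diameter (mm) was measured with a transparent scale. Amoxicillin 5.0 mg/ml at 50 µl/well served as the positive control.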

[2] = system: Staphylococcus aureus; experiment: Antibacterial activity against Staphylococcus aureus ATCC 25923 after 24 to 48 hrs by agar well diffusion method; format: functional; method in brief: as §1
[3] = system: Pseudomonas aeruginosa; experiment: Antibacterial activity against Pseudomonas aeruginosa ATCC 27853 after 24 hrs by agar well diffusion method; format: functional; conditions: ATCC 27853, 24 h
[4] = system: Escherichia coli; experiment: Antibacterial activity against Escherichia coli ATCC 25922 after 24 hrs by agar well diffusion method; format: functional; conditions: ATCC 25922, 24 h
[5] = system: Bacillus spizizenii; experiment: Antibacterial activity against Bacillus subtilis ATCC 6633 after 24 hrs by agar well diffusion method; format: functional; conditions: ATCC 6633, 24 h
[6] = system: Bacillus spizizenii; experiment: Antibacterial activity against Bacillus subtilis ATCC 6633 after 24 to 48 hrs by agar well diffusion method; format: functional; method in brief: as §1
[7] = system: Pseudomonas aeruginosa; experiment: Antibacterial activity against Pseudomonas aeruginosa ATCC 27853 after 24 to 48 hrs by agar well diffusion method; format: functional; method in brief: as §1
[8] = system: Staphylococcus aureus; experiment: Antibacterial activity against Staphylococcus aureus ATCC 25923 after 24 hrs by agar well diffusion method; format: functional; conditions: ATCC 25923, 24 h
[9] = target: Beta-lactamase (Staphylococcus aureus) (UniProt P00807); experiment: Inhibition of beta-lactamase in Staphylococcus aureus ATCC 25923 assessed as potentiation of amoxicillin induced antibacterial activity at 10 to 100% amoxicillin to compound dilution after 24 hrs by agar well diffusion method
Method in brief: (§2)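 Amoxicillin (1.0 µg/ml) was combined with test compound and diluted to 100, 80, 60, 40, 10 and 5%. The mixtures were serially diluted in sterile water, and 100 µl was added to 900 µl nutrient broth. Tubes were inoculated with 10 µl of 10⁵ cells/ml and held 24 h at 37±1 °C. Growth/no growth was scored visually. Controls were bacteria in broth alone and sterile broth alone.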

[10] = system: Escherichia coli ATCC 25922; experiment: Inhibition of beta-lactamase in Escherichia coli ATCC 25922 assessed as potentiation of amoxicillin induced antibacterial activity by measuring amoxicillin MIC after 24 hrs by agar well diffusion method (reference value: 1.5 ug/ml); method in brief: as §2
[11] = target: Beta-lactamase (Escherichia coli) (UniProt Q53TY8); experiment: Binding affinity to Escherichia coli beta-lactamase in phosphate buffer at pH 7.4 at 6 10^-5M after 3 mins by fluorescence titration analysis
Method in brief: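 Fixed compound concentration in phosphate buffer pH 7.4, titrated with 10 µl additions of 1 × 10^-6 M β-lactamase. Excitation was 280 or 290 nm depending on compound, with emission scanned 300–600 nm and slits 5–10 nm. Readings followed 3 min equilibration per addition in a 1 cm quartz cell, continuing to saturation.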

[12] = system: Bifidobacterium longum subsp. infantis; experiment: Inhibition of beta-lactamase in Bifidobacterium infantis assessed as potentiation of amoxicillin induced antibacterial activity after 24 hrs by agar well diffusion method; method in brief: as §2
[13] = system: Bifidobacterium longum subsp. infantis; experiment: Inhibition of beta-lactamase in Bifidobacterium infantis assessed as potentiation of amoxicillin induced antibacterial activity at 5% amoxicillin to compound dilution after 24 hrs by agar well diffusion method; method in brief: as §2
[14] = target: Beta-lactamase (Staphylococcus aureus) (UniProt P00807); experiment: Inhibition of beta-lactamase in Staphylococcus aureus ATCC 25923 assessed as potentiation of amoxicillin induced antibacterial activity after 24 hrs by agar well diffusion method; method in brief: as §2
[15] = target: Beta-lactamase (Escherichia coli) (UniProt Q53TY8); experiment: Binding affinity to Escherichia coli beta-lactamase in phosphate buffer at pH 7.4 at 6 10^-5M after 3 mins by UV-vis spectroscopic analysis
Method in brief: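 Compound at 6 × 10^-5 M in 0.01 M phosphate buffer pH 7.4 was titrated with 10 µl aliquots of 1 × 10^-6 M β-lactamase. Absorbance spectra were recorded at 200–700 nm after 3 min equilibration per addition, continuing until no further change (saturation).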

[16] = target: Beta-lactamase (Pseudomonas aeruginosa) (UniProt Q79MP6); experiment: Inhibition of beta-lactamase in Pseudomonas aeruginosa ATCC 27853 assessed as potentiation of amoxicillin induced antibacterial activity by measuring amoxicillin MIC after 24 hrs by agar well diffusion method (reference value: 1 ug/ml); method in brief: as §2
[17] = system: Bifidobacterium longum subsp. infantis; experiment: Inhibition of beta-lactamase in Bifidobacterium infantis assessed as potentiation of amoxicillin induced antibacterial activity by measuring amoxicillin MIC after 24 hrs by agar well diffusion method (reference value: 1.5 ug/ml); method in brief: as §2
[18] = system: Bifidobacterium longum; experiment: Antibacterial activity against Bifidobacterium infantis after 24 hrs by agar well diffusion method; format: functional, Bifidobacterium longum subsp. infantis
[19] = system: Escherichia coli ATCC 25922; experiment: Inhibition of beta-lactamase in Escherichia coli ATCC 25922 assessed as potentiation of amoxicillin induced antibacterial activity at 10 to 100% amoxicillin to compound dilution after 24 hrs by agar well diffusion method; method in brief: as §2
[20] = system: Escherichia coli ATCC 25922; experiment: Inhibition of beta-lactamase in Escherichia coli ATCC 25922 assessed as potentiation of amoxicillin induced antibacterial activity at 5% amoxicillin to compound dilution after 24 hrs by agar well diffusion method; method in brief: as §2
[21] = target: Beta-lactamase (Pseudomonas aeruginosa) (UniProt Q8RL90); experiment: Inhibition of beta-lactamase in Pseudomonas aeruginosa ATCC 27853 assessed as potentiation of amoxicillin induced antibacterial activity after 24 hrs by agar well diffusion method; method in brief: as §2
[22] = target: Beta-lactamase (Pseudomonas aeruginosa) (UniProt Q8RL90); experiment: Inhibition of beta-lactamase in Pseudomonas aeruginosa ATCC 27853 assessed as potentiation of amoxicillin induced antibacterial activity at 5% amoxicillin to compound dilution after 24 hrs by agar well diffusion method; method in brief: as §2
[23] = system: Bifidobacterium longum subsp. infantis; experiment: Inhibition of beta-lactamase in Bifidobacterium infantis assessed as potentiation of amoxicillin induced antibacterial activity at 10 to 100% amoxicillin to compound dilution after 24 hrs by agar well diffusion method; method in brief: as §2
[24] = target: Beta-lactamase (Pseudomonas aeruginosa) (UniProt Q79MP6); experiment: Inhibition of beta-lactamase in Pseudomonas aeruginosa ATCC 27853 assessed as potentiation of amoxicillin induced antibacterial activity at 10 to 100% amoxicillin to compound dilution after 24 hrs by agar well diffusion method; method in brief: as §2
[25] = system: Escherichia coli ATCC 25922; experiment: Inhibition of beta-lactamase in Escherichia coli ATCC 25922 assessed as potentiation of amoxicillin induced antibacterial activity after 24 hrs by agar well diffusion method; method in brief: as §2
[26] = target: Beta-lactamase (Staphylococcus aureus) (UniProt P00807); experiment: Inhibition of beta-lactamase in Staphylococcus aureus ATCC 25923 assessed as potentiation of amoxicillin induced antibacterial activity at 5% amoxicillin to compound dilution after 24 hrs by agar well diffusion method; method in brief: as §2
[27] = target: Beta-lactamase (Escherichia coli) (UniProt Q53TY8); experiment: Binding affinity to Escherichia coli beta-lactamase in phosphate buffer at pH 7.4 at 6 10^-5M by CD spectral analysis
Method in brief: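 Successive additions of compound (6 × 10^-5 M) were made to 1.0 mL β-lactamase in phosphate buffer pH 7.4. CD spectra were recorded at 25 °C over 200–700 nm, scan speed 50 nm/min, bandwidth 1 nm.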

[28] = target: Beta-lactamase (Escherichia coli) (UniProt Q53TY8); experiment: Binding affinity to Escherichia coli beta-lactamase assessed as chemical shift in phosphate buffer at pH 7.4 after 60 mins by NMR analysis
[29] = target: Beta-lactamase (Staphylococcus aureus) (UniProt P00807); experiment: Inhibition of beta-lactamase in Staphylococcus aureus ATCC 25923 assessed as potentiation of amoxicillin induced antibacterial activity by measuring amoxicillin MIC after 24 hrs by agar well diffusion method (reference value: 1.5 ug/ml); method in brief: as §2

## N#C/C(=C\c1cnc(Nc2ccc(Cl)cc2)nc1)c1nc2ccccc2s1
[1]
  inhibition zone (IZ): 40 mm
[2]
  inhibition zone (IZ): 30 mm
[3]
  MIC: 11.1 µg/mL (≈ 28.5 µM)
[4]
  MIC: 11.1 µg/mL (≈ 28.5 µM)
[5]
  MIC: 20 µg/mL (≈ 51.3 µM)
[6]
  inhibition zone (IZ): 35 mm
[7]
  inhibition zone (IZ): 30 mm
[8]
  MIC: 11.1 µg/mL (≈ 28.5 µM)

## N#C/C(=C\c1cnc(N2CCOCC2)nc1)c1nc2ccccc2s1
[1]
  inhibition zone (IZ): 40 mm
[2]
  inhibition zone (IZ): 32 mm
[3]
  MIC: 35.8 µg/mL (≈ 102 µM)
[4]
  MIC: 35.8 µg/mL (≈ 102 µM)
[5]
  MIC: 50 µg/mL (≈ 143 µM)
[6]
  inhibition zone (IZ): 39 mm
[7]
  inhibition zone (IZ): 30 mm
[8]
  MIC: 27.8 µg/mL (≈ 79.6 µM)

## CN(C)c1ncc(/C=C(\C#N)c2nc3ccccc3s2)cn1
[1]
  inhibition zone (IZ): 52 mm
[2]
  inhibition zone (IZ): 35 mm
[3]
  MIC: 35.8 µg/mL (≈ 116 µM)
[4]
  MIC: 50 µg/mL (≈ 163 µM)
[5]
  MIC: 50 µg/mL (≈ 163 µM)
[6]
  inhibition zone (IZ): 45 mm
[7]
  inhibition zone (IZ): 32 mm
[8]
  MIC: 35.8 µg/mL (≈ 116 µM)

## N#C/C(=C\c1cnc(Nc2ccc(Cl)cc2)nc1)c1nc2ccccc2[nH]1
[1]
  inhibition zone (IZ): 40 mm
[2]
  inhibition zone (IZ): 32 mm
[3]
  MIC: 9 µg/mL (≈ 24.1 µM)
[9]
  inhibition: Active
[10]
  MIC: 0.9 µg/mL
[4]
  MIC: 9 µg/mL (≈ 24.1 µM)
[11]
  Activity: Active
[12]
  fractional inhibitory concentration index (FICI): 0.2
[13]
  inhibition: inactive
[14]
  fractional inhibitory concentration index (FICI): 0.2
[15]
  Activity: Active
[16]
  MIC: 1.3 µg/mL
[5]
  MIC: 13 µg/mL (≈ 34.9 µM)
[17]
  MIC: 0.9 µg/mL
[18]
  MIC: 9 µg/mL (≈ 24.1 µM)
[19]
  inhibition: Active
[6]
  inhibition zone (IZ): 40 mm
[7]
  inhibition zone (IZ): 28 mm
[20]
  inhibition: inactive
[8]
  MIC: 9 µg/mL (≈ 24.1 µM)
[21]
  fractional inhibitory concentration index (FICI): 0.2
[22]
  inhibition: inactive
[23]
  inhibition: Active
[24]
  inhibition: Active
[25]
  fractional inhibitory concentration index (FICI): 0.2
[26]
  inhibition: inactive
[27]
  Activity: Active
[28]
  Activity: Active
[29]
  MIC: 0.9 µg/mL

## N#C/C(=C\c1cnc(N2CCOCC2)nc1)c1nc2ccccc2[nH]1
[1]
  inhibition zone (IZ): 40 mm
[2]
  inhibition zone (IZ): 35 mm
[3]
  MIC: 27.8 µg/mL (≈ 83.6 µM)
[4]
  MIC: 27.8 µg/mL (≈ 83.6 µM)
[5]
  MIC: 27.8 µg/mL (≈ 83.6 µM)
[6]
  inhibition zone (IZ): 39 mm
[7]
  inhibition zone (IZ): 35 mm
[8]
  MIC: 27.8 µg/mL (≈ 83.6 µM)
